Data published in ChEMBL document CHEMBL4706708, “Improving the solubility of anti-proliferative thieno[2,3-b]quinoline-2-carboxamides” (Bioorg Med Chem, 2021).
Values after ≈ are worked out from the molar mass of the structure shown.

Legend:
MDA-MB-231 = assay: Antiproliferative activity against human MDA-MB-231 cells assessed as cell growth at 1 uM measured after 3 days by [3H]-thymidine incorporation assay relative to control; assay type: functional; conditions: MDA-MB-231, 72 h, time 3 day, read-out: Activity
In short: (§1)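 HCT116 and MDA-MB-231 cells from ATCC, seeded at 3000 cells/well, exposed to inhibitor for three days; 0.04 µCi 3H-thymidine added per well 5 h before harvest onto glass fibre filters, incorporation counted by scintillation and expressed relative to untreated controls. Triplicate wells, at least two independent experiments. Single-point screen at 1 µM; IC50 determined from varying concentrations.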

HCT-116 = assay: Antiproliferative activity against human HCT-116 cells assessed as cell growth at 1 uM measured after 3 days by [3H]-thymidine incorporation assay relative to control; assay type: functional; conditions: HCT-116, 72 h, time 3 day, read-out: Activity; in short: as §1
[1] = Thermodynamic solubility of compound in water measured after 15 mins RP-HPLC analysis; assay type: physicochemical; conditions: read-out: Therm_solubility

SMILES	growth at 1 µM (MDA-MB-231)	growth at 1 µM (HCT-116)	solubility thermodynamic at 0.25 h [1]
CC(=O)c1cc2c(N)c(C(=O)Nc3cccc4cnccc34)sc2nc1C	99.8%	111%	–
Cc1nc2sc(C(=O)Nc3cccc4cnccc34)c(N)c2cc1C(C)O (stereo not drawn)	102%	110%	7.55 µg/mL (≈ 19.9 µM)
Nc1c(C(=O)Nc2ccccc2Cl)sc2nc3c(cc12)CN(Cc1ccccc1)CC3	99.8%	99.4%	1.06 µg/mL (≈ 2.36 µM)
Cc1nc2sc(C(=O)Nc3ccc4c(c3)OCCO4)c(N)c2cc1C(C)O (stereo not drawn)	105%	94.9%	0.27 µg/mL (≈ 0.7 µM)
Nc1c(C(=O)Nc2ccncc2)sc2nc3c(cc12)C(=O)CCC3	108%	110%	1.54 µg/mL (≈ 4.55 µM)
CC(=O)c1cc2c(N)c(C(=O)Nc3cccc(Cl)c3)sc2nc1C	102%	101%	1.52 µg/mL (≈ 4.22 µM)
Nc1c(C(=O)Nc2cccc3ncccc23)sc2nc3c(cc12)CN(Cc1ccccc1)CC3	91.3%	104%	0.62 µg/mL (≈ 1.33 µM)
COc1ccc(NC(=O)c2sc3nc4c(cc3c2N)CN(C)CC4)cc1	90.3%	98.9%	2.17 µg/mL (≈ 5.89 µM)
Nc1c(C(=O)Nc2cccc3cccnc23)sc2nc3c(cc12)C(=O)CCC3	99.2%	101%	0.44 µg/mL (≈ 1.13 µM)
COc1ccc(NC(=O)c2sc3nc4c(cc3c2N)COCC4)cc1	83.9%	80.1%	3.19 µg/mL (≈ 8.98 µM)
Cc1nc2sc(C(=O)Nc3cncc4ccccc34)c(N)c2cc1C(C)O (stereo not drawn)	106%	109%	–
Nc1c(C(=O)Nc2cccc3c2OCCO3)sc2nc3c(cc12)C(=O)CCC3	17.8%	18.6%	0.12 µg/mL (≈ 0.303 µM)
CC(=O)c1cc2c(N)c(C(=O)Nc3ccncc3)sc2nc1C	97.2%	103%	0.45 µg/mL (≈ 1.38 µM)
Cc1ccccc1NC(=O)c1sc2nc(C)c(C(C)O)cc2c1N (stereo not drawn)	97.9%	99.9%	29.5 µg/mL (≈ 86.5 µM)
Nc1c(C(=O)Nc2ccnc3ccccc23)sc2nc3c(cc12)CN(Cc1ccccc1)CC3	104%	82.8%	3.83 µg/mL (≈ 8.23 µM)
Nc1c(C(=O)Nc2cccc3cnccc23)sc2nc3c(cc12)CN(Cc1ccccc1)CC3	108%	110%	1.12 µg/mL (≈ 2.41 µM)
Nc1c(C(=O)Nc2cccc3ccncc23)sc2nc3c(cc12)CN(Cc1ccccc1)CC3	108%	103%	2.79 µg/mL (≈ 5.99 µM)
Nc1c(C(=O)Nc2cccc3cnccc23)sc2nc3c(cc12)C(=O)CCC3	107%	103%	1.67 µg/mL (≈ 4.3 µM)
Nc1c(C(=O)Nc2ccc3c(c2)OCCO3)sc2nc3c(cc12)C(=O)CCC3	102%	76.2%	0.32 µg/mL (≈ 0.809 µM)
CC(=O)c1cc2c(N)c(C(=O)Nc3ccc4c(c3)OCCO4)sc2nc1C	103%	104%	0.19 µg/mL (≈ 0.496 µM)
Nc1c(C(=O)Nc2ccnc3ccccc23)sc2nc3c(cc12)C(=O)CCC3	107%	101%	0.64 µg/mL (≈ 1.65 µM)
Nc1c(C(=O)Nc2cccc3c2OCCO3)sc2nc3c(cc12)CN(Cc1ccccc1)CC3	89.3%	88.2%	2.1 µg/mL (≈ 4.44 µM)
COc1cccc(NC(=O)c2sc3nc4c(cc3c2N)CN(Cc2ccccc2)CC4)c1C	106%	101%	1.89 µg/mL (≈ 4.12 µM)
Nc1c(C(=O)Nc2cccc3ccccc23)sc2nc3c(cc12)COCC3	78.3%	100%	4 µg/mL (≈ 10.7 µM)
CC(=O)c1cc2c(N)c(C(=O)Nc3cccc4ncccc34)sc2nc1C	98.7%	93%	1.3 µg/mL (≈ 3.45 µM)
Cc1nc2sc(C(=O)Nc3ccccc3)c(N)c2cc1C(C)O (stereo not drawn)	107%	95.3%	3.51 µg/mL (≈ 10.7 µM)
Nc1c(C(=O)Nc2cccc3ccncc23)sc2nc3c(cc12)C(=O)CCC3	115%	98.1%	1.94 µg/mL (≈ 4.99 µM)
Cc1nc2sc(C(=O)Nc3cccc4ccncc34)c(N)c2cc1C(C)O (stereo not drawn)	94.6%	83.1%	10.1 µg/mL (≈ 26.6 µM)
Cc1ccccc1NC(=O)c1sc2nc3c(cc2c1N)CN(C)CC3	95.3%	101%	5.61 µg/mL (≈ 15.9 µM)
CC(=O)c1cc2c(N)c(C(=O)Nc3cccc4cccnc34)sc2nc1C	86.7%	97%	3 µg/mL (≈ 7.97 µM)
